# Measured values gathered from unrelated publications.
# Each line is one published result; the experiments were not run side by side.
# Target: Ephrin type-A receptor 1 (EPHA1, Homo sapiens, UniProt P21709)
# One construct used (P21709 26-976): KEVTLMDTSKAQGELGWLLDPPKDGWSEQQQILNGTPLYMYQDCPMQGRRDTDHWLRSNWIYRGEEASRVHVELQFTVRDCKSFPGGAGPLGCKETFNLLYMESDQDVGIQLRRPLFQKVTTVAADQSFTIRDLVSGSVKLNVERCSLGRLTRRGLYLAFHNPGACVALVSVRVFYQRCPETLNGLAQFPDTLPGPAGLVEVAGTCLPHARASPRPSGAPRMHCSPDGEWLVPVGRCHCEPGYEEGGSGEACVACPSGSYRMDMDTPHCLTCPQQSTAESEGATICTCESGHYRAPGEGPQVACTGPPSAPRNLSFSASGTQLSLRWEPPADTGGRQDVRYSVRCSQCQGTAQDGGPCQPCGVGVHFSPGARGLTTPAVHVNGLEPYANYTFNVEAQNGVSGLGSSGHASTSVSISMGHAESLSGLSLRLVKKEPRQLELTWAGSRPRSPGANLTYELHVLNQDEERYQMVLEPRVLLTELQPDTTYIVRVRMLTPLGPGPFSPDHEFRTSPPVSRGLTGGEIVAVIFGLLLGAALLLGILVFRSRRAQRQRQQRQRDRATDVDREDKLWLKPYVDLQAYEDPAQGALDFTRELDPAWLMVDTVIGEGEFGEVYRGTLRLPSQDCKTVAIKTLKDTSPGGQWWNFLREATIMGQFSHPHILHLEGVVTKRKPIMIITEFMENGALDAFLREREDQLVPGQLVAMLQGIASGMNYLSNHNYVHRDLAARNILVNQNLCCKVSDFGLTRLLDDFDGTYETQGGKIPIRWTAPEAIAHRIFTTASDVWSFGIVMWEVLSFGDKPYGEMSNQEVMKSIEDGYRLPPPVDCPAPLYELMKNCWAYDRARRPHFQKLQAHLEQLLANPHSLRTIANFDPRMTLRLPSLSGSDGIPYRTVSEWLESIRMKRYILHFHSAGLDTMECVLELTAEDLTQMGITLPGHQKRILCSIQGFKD
SMILES,assay,conditions,remaining binding
COc1cnc(Nc2cccc(S(N)(=O)=O)c2)nc1N1CCN(c2ccccc2)CC1,"binding, competition with immobilised ligand",1 µM,100%
CC1CCCN1c1nccc(-c2cnn3ncccc23)n1 (stereo not drawn),binding,1 µM,96%
Cc1nc(Cc2cccc(C(F)(F)F)c2)sc1-c1ccc(C(N)=O)nc1,"cell-free assay, competition with immobilised ligand",1 µM,81%
O=C(c1ccc(Nc2ncc(Cl)c(-c3cc4ccccc4s3)n2)cc1)N1CCC(N2CCCC2)CC1,"binding, competition with immobilised ligand",1 µM,16%
c1cncc(-c2cccc(Nc3nccc(NC4CCCCC4)n3)c2)c1,"binding, competition with immobilised ligand",10 µM,51%
CN(c1nccc(-c2cnn3ncccc23)n1)C1CC1,binding,1 µM,99%
CC(=O)N1CCC(c2ccc(C(=O)NC3=NCCN3)cc2C(F)(F)F)CC1,"cell-free assay, competition with immobilised ligand",1 µM,88%
N[C@H]1CCN(c2nccc(-c3cnn4ncccc34)n2)C1,binding,1 µM,100%
CNC(=O)Nc1ccc2c(c1)CC[C@@]21OC(=O)N(CC(=O)N(Cc2ccc(F)cc2)[C@@H](C)C(F)(F)F)C1=O,"cell-free assay, competition with immobilised ligand",1 µM,88%
C[C@@H]1CCN(c2nccc(-c3cnn4ncccc34)n2)C1,binding,1 µM,100%
CCS(=O)(=O)c1cc2cc(C[C@@](O)(CC(C)(C)c3ccc(F)cc3C(N)=O)C(F)(F)F)[nH]c2cn1,"cell-free assay, competition with immobilised ligand",1 µM,99%
C[C@@H](c1ccc(-n2cnc3c(N)ncnc32)cc1)N1CCc2nn(C)c(Cc3ccccc3)c2C1=O,"binding, competition with immobilised ligand",0.1 µM,87%
O=C(c1ccc(Nc2ncc(Cl)c(-c3ccc(Cl)s3)n2)cc1)N1CCC(N2CCCC2)CC1,"binding, competition with immobilised ligand",1 µM,32%
CN(C)c1ncc(F)c(-c2cnn3ncccc23)n1,binding,1 µM,98%
COc1cnc(Nc2cccc(S(N)(=O)=O)c2)nc1N1CCN(c2ccccc2)C(=O)C1,"binding, competition with immobilised ligand",1 µM,90%
COc1ccc2cc(OCC3(C(=O)O)CN(C(=O)c4ccc(F)cc4)C3)ccc2c1,"cell-free assay, competition with immobilised ligand",1 µM,83%
O=C(NCCCN1CCOCC1)c1ccc(Nc2nccc(-c3cc4ccccc4s3)n2)cc1,"binding, competition with immobilised ligand",1 µM,44%
O=C(NCC1CCOCC1)c1n[nH]cc1NC(=O)c1c(F)cccc1F,"binding, competition with immobilised ligand",1 µM,100%
Nc1ncc2c(n1)-c1c([nH]c3ccc(C#CC4CC4)cc13)CCCC2,"binding, competition with immobilised ligand",1 µM,89%
CC(=O)C1=C(C)N(c2cccc(C(F)(F)F)c2)C(=O)N[C@@H]1c1ccc(C#N)nc1,"cell-free assay, competition with immobilised ligand",1 µM,100%
CN(C)c1nccc(-c2cnc3ncccn23)n1,binding,1 µM,93%
